A selection follows.
PGC1a acetyl up: raises PGC1a acetylation signal in U2OS cells; activation, % at 15.6 µM; hit rate 0.21% among 350,000; U2OS PGC1a acetylation AlphaScreen, overnight;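 active means every replicate reaching activation of at least 50%, whatever the mean replicate activation; inconclusive means replicates that disagree or another doubt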;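 further: hits raise the AlphaScreen acetylation signal above neutral controls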
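System: flag-PGC1a/GCN5 U2OS cells / Input: 7000 cells/well / Compound: single test concentration per compound / Incubation: overnight compound treatment, 37 °C / Technique: AlphaScreen on lysates with anti-acetyl-lysine antibody, acceptor and donor beads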
G6PC hep suppr: hepatocyte G6PC expression change via PGC-1a acetylation activation. shares compounds with PGC1a acetyl up. primary mouse hepatocytes, G6PC mRNA qPCR, forskolin. G6PC suppression (normalized activity, % of positive control; higher = more suppression), % at 26 µM. 240 tested, under 10 active. AID 743463;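 active means dose curves showing G6PC suppression whose half-maximal dose is at most twice the top valid dose; inconclusive means flat curves with moderate negative activity, or unreliable fits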;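 further: G6PC expression relative to GAPDH housekeeping gene as delta delta Ct; 0% = median of neutral control wells and 100% = median of positive control wells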
PCK1 hep suppr: PGC-1a acetylation activators affecting PCK1 expression in hepatocytes; AID 743465; PCK1 expression decrease, unspecified at 26 µM; primary mouse hepatocytes, PCK1 mRNA qPCR, forskolin-stimulated; shares compounds with PGC1a acetyl up; 230 tested, under 10 active;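 active means compounds lowering PCK1 expression whose fitted half-maximal concentration is at most twice the top tested dose; inconclusive means flat fit with moderate opposite-direction effect, or poor fit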;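 further: values are delta delta Ct of PCK1 relative to GAPDH; higher delta delta Ct means lower PCK1 expression so positive values indicate hits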
PGC1a hep suppr: PGC-1a acetylation activator altering hepatocyte PGC-1a expression | max activity (PGC-1a expression decrease), % | primary mouse hepatocytes, PGC-1a mRNA qPCR, forskolin; top dose 26 µM | 240 tested, under 10 active | shares compounds with PGC1a acetyl up;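 active means compound lowering PGC-1a expression with fitted half-maximal concentration at most twice its top tested dose; inconclusive means flat curve with moderate opposite-direction effect, or poor fit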;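 further: 0% = neutral control wells median and 100% = positive control wells median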
An asterisk follows results filed as active; [ ] = remark or other dose.

Screening COCCCNC(=O)c1cc(=O)n(Cc2ccc(Cl)cc2)c2ccccc12 returned PGC1a acetyl up -45.1.
C[N+]1(C)CCC(=C2c3ccccc3CC(=O)c3sccc32)CC1 was read as PGC1a acetyl up -93.7.
For COc1ccc(OCCc2nnc(N)s2)cc1 the results were PGC1a acetyl up -43.1.
Screening O=C(Nc1cccnc1)c1ccc(Oc2ccccc2)cc1 returned PGC1a acetyl up 78.5*, G6PC hep suppr -13.9, PCK1 hep suppr 9.49 and PGC1a hep suppr inconclusive.
Screening CCCCC(C(=O)O)C(C)CC(=O)Nc1nncs1 (stereo not given) returned PGC1a acetyl up -44.9.
For CCCCCCCCC(=O)O the results were PGC1a acetyl up -65.6.
Screening O=C(COc1ccc(Br)cc1)NCCNC(=O)c1cccnc1 returned PGC1a acetyl up -44.9.
`O=C(Cc1ccccc1)Nc1cccc(-c2nc3ncccc3o2)c1` gave PGC1a acetyl up 122.2*, G6PC hep suppr 284.5, PCK1 hep suppr 108 and PGC1a hep suppr 53.2.
For COc1ccccc1-c1ccc([C@@H]2[C@@H](CO)N(C(C)=O)C23CN(C(C)=O)C3)cc1 the results were PGC1a acetyl up -55.0.
O=C(COc1ccc(Cl)cc1)NCCCNC(=O)c1cccnc1 was read as PGC1a acetyl up 112.4*, G6PC hep suppr -16.7, PCK1 hep suppr 11.3 and PGC1a hep suppr 57.6.
For COc1ccc(N(C(=O)c2snc(C(N)=O)c2N)C(C(=O)NC2CCCC2)c2ccco2)c(OC)c1 (stereo not given) the results were PGC1a acetyl up inconclusive, PCK1 hep suppr 6.71 and PGC1a hep suppr -29.6.
`COC(=O)C[C@@H]1C[C@H]2c3cc(NC(=O)Nc4ccc(C(F)(F)F)cc4)ccc3O[C@H]2[C@H](CO)O1` gave PGC1a acetyl up inconclusive, G6PC hep suppr 6.1[23.5 µM], PCK1 hep suppr -9.52[23.5 µM] and PGC1a hep suppr 24.8.
`CC1=C/C(=N\OS(=O)(=O)c2ccccc2)C(C)=CC1=O` gave PGC1a acetyl up -60.0.
Screening CO[C@H]1CN(C)C(=O)c2cc(NS(C)(=O)=O)ccc2OC[C@H](C)N(C(=O)NC(C)C)C[C@H]1C returned PGC1a acetyl up -48.5.
`C[C@@H]1CN([C@@H](C)CO)C(=O)CCCn2nncc2CO[C@H]1CN(C)Cc1ccc(O)cc1` gave PGC1a acetyl up -45.0.
COc1ccc(N2C(=O)CC2(/C=C/c2ccccc2OC)C(=O)NC2CCCC2)cc1 (stereo not given) was read as PGC1a acetyl up -44.9.
Screening CCn1cnc2cc(NCc3ccc(N(C)C)cc3)ccc21 returned PGC1a acetyl up -40.1, G6PC hep suppr 243.4 and PGC1a hep suppr inconclusive.
`C=CCn1c(C)nnc1SCC(=O)NC1CC1` gave PGC1a acetyl up -50.2.
`COC(=O)c1cc2ccsc2n1CC(=O)Nc1cc(Cl)ccc1OC` gave PGC1a acetyl up 59.4*, G6PC hep suppr 24.2, PCK1 hep suppr 314 and PGC1a hep suppr 118.7.
Cc1ccc(-c2ccc(C3[C@@H]4CN(C(=O)Nc5ccc(C(F)(F)F)cc5)C[C@H]3N4)cc2)cc1 (stereo not given in full) was read as PGC1a acetyl up -69.7.
Screening O=C1C=CC2(C=C1)O[C@H](Cc1ccccc1)[C@@H](Cc1ccccc1)O2 returned PGC1a acetyl up -40.8.
For CC(C)NC(=O)N(C)C[C@H]1OCCCC[C@@H](C)Oc2ccc(NC(=O)Cc3ccccc3)cc2C(=O)N([C@@H](C)CO)C[C@H]1C the results were PGC1a acetyl up -55.2.
`Cc1c(OCc2ccc(C(=O)O)cc2)ccc2c(-c3ccccc3)cc(=O)oc12` gave PGC1a acetyl up -44.0, G6PC hep suppr 24.0, PCK1 hep suppr 44.9 and PGC1a hep suppr 54.1.
Cc1ccc(Cl)c(Cn2cnc3c(cnn3C(C)(C)C)c2=O)c1F was read as PGC1a acetyl up -47.8.
For O=C(O)c1cc(O)c2c(c1)C(=O)c1cccc(O)c1C2=O the results were PGC1a acetyl up -67.0.
For Cc1ccc(-c2cc(C(=O)NCC3CCCO3)c3ccccc3n2)cc1C (stereo not given) the results were PGC1a acetyl up -45.8.
CC1OC2CC(=O)OC2C2=C1C(=O)c1c(O)cccc1C2=O (stereo not given) was read as PGC1a acetyl up -78.4.

Screening data: PubChem, Broad Institute
